# Bioassay records: PubChem, Johns Hopkins Ion Channel Center
# Only some compounds are listed: those with a hit (about 3.7% of all), similar ones and a draw of the others.
# KCNQ1 block: inhibitors of human KCNQ1 potassium channel; CHO-K1 KCNQ1, FluxOR thallium flux fluorescence; active compounds read high; B-score at 10 µM; 310,000 compounds, 1.3% hits; P51787;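 active = compounds whose thallium flux B-score, printed positive for inhibition, exceeds three library SD while starting fluorescence stays within three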;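 note: channel opened by potassium depolarization with thallium stimulus after 20 min compound exposure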
# KCNQ1 pot: human KCNQ1 channel potentiation or activation; P51787; CHO-K1 KCNQ1, thallium flux FluxOR fluorescence; active compounds read high; B-score at 10 µM; 310,000 compounds, 0.35% hits; AID 2648;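 active = fluorescence ratio B-score, a plate-corrected score, at least three library SD, with initial intensity B-score within 5 SD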
#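 Doses: Single concentration per compound, DMSO matched to controls | Test system: KCNQ1-transfected CHO-K1 cells | Timing: 90 min dye loading and 20 min compound exposure, both at room temperature | Measured by: Kinetic FluxOR thallium fluorescence, 10-s 1-Hz baseline, 110-s post-stimulus read | Medium: Assay buffer with matched DMSO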
# KCNK9 block: human KCNK9 channel inhibition | Q9NPC2 | HEK293 KCNK9, FluxOR thallium flux fluorescence; active compounds read low | 310,000 compounds, 1.2% hits | B-score at 10 µM;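 active = ratio B-score over 3 SD below the library mean, with starting fluorescence within 5 SD of its mean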;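 note: negative B-score means less thallium flux so channel inhibition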
# Target sequence (Q9NPC2 whole entry, looked up): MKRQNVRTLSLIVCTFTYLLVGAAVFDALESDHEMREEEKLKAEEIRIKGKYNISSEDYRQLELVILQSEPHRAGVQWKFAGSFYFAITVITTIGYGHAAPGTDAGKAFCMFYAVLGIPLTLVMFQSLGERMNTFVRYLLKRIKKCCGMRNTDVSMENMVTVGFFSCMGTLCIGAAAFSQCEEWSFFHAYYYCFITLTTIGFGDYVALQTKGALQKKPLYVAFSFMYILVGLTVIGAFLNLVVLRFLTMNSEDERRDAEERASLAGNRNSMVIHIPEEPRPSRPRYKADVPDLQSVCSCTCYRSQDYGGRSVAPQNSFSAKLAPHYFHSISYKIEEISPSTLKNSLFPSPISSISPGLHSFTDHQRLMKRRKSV
# Kir21 inh: Kir2.1 (mouse) channel inhibition; P35561; HEK293-Kir2.1, FluxOR thallium flux fluorescence; active compounds read low; B-score at 10 µM; 310,000 compounds, 0.85% hits;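 active = fluorescence ratio B-score at or below minus 3 SD of library scores, with starting-brightness B-score within 2 SD, cut at about -4.2 in these data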;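 note: channel flux triggered by added potassium and thallium sulfate stimulus; B-score of peak minus minimum fluorescence over baseline after thallium stimulus; more negative B-score means stronger Kir2.1 block with less thallium influx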
# KCNK3 block: human KCNK3 channel inhibition, primary screen. CHO-KCNK3 thallium flux, FluxOR fluorescence; active compounds read low. B-score at 10 µM. O14649. AID 602410. 340,000 compounds, 0.84% hits;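 active = B-score under library mean minus 4 SD, starting fluorescence ratio at most library mean plus 5 SD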;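 note: more negative B-score means stronger inhibition of thallium flux through KCNK3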
# hERG rescue: hERG (human) protection from proarrhythmic block; CHO-hERG, FluxOR thallium flux, dofetilide IC70 present; Q12809; AID 1511; activation (rescue from dofetilide block), less the hit threshold, % at 10 µM; 310,000 compounds, 0.51% hits;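 active = activation above the mean of controls blocked by dofetilide plus 5 SD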;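 note: thallium influx through hERG after potassium depolarization seen as dye fluorescence rise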
# KCNK3 inh conf: human KCNK3 channel inhibition, confirmation assay; shares compounds with KCNK3 block; CHO-KCNK3 thallium flux, FluxOR fluorescence; 0% buffer, 100% carvedilol maximal block; ratio percent of control, % at 10 µM; 2,400 compounds, 99% hits; AID 651638;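 active = ratio percent of control, averaged over triplicates, above buffer control mean plus 5 SD, cut at about 64% in these data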;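 note: ratio is the fluorescence rise from min to max over baseline after thallium stimulus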
# KCNK3 uninduced: KCNK3 inhibitor counter-screen hit in non-induced cells; 2,400 compounds, 40% hits; non-induced KCNK3 parental cells, FluxOR thallium flux; active compounds read low; AID 651747; shares compounds with KCNK3 block; thallium flux ratio (lower = more inhibition) at 10 µM;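 active = thallium flux ratio, averaged over three wells, more than 5 SD below the buffer control mean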;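 note: host cells are CHO cells without KCNK3 induction; ratio is peak minus trough fluorescence over baseline then normalized to buffer controls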
# Starred values were filed as active, the others as inactive; i = inactive; x = no result shown.
SMILES,KCNQ1 block,KCNQ1 pot,KCNK9 block,Kir21 inh,KCNK3 block,hERG rescue,KCNK3 inh conf,KCNK3 uninduced
CCN(Cc1ccc(OC)c(F)c1)C(=O)c1oc2ccccc2c1COC,i,i,i,-2.5,-14.1*,-7.8,94.3*,i
CCOC(=O)c1c(NC(=O)CSc2nnc(CNc3ccc(Cl)cc3)o2)sc(C)c1C,i,i,i,-0.17,-9.55*,-11.8,90.0*,i
Cc1cc(/C=C(\C#N)C(=O)OCC(=O)NC(=O)NC(C)(C)C)c(C)n1CCC(C)C,i,i,i,-0.02,-8.71*,-3.4,125.0*,i
CCOc1ccccc1NC1c2ccccc2C(=O)N1Cc1ccco1 (stereo not drawn),i,i,i,-1.43,-11.1*,-12.0,98.0*,i
COc1cc(/C=C2\C(=N)N3N=CSC3=NC2=O)ccc1OS(=O)(=O)c1ccccc1,i,i,i,-2.28,i,-30.2,x,x
CN1CCCN(C(=O)c2ccc(Cl)s2)CC1,i,i,i,2.09,i,-8.3,x,x
CC(C)CC(=NNC(=O)c1ccncc1)c1cc(Cl)ccc1O,x,x,x,x,i,x,x,x
CCCNC(=O)c1c(N)n(-c2cc(OC)cc(OC)c2)c2nc3ccccc3nc12,i,i,i,1.95,-9.18*,-9.0,125.0*,i
CC(=O)c1cccc(OCC(O)CNCCc2ccc(Cl)cc2)c1 (stereo not drawn),i,i,i,-3.55,i,-2.2,x,x
COc1cccc(/C=C2/Sc3ccc(C(=O)NCCN4CCCCCC4)cc3NC2=O)c1,7*,i,i,-0.15,-10.1*,-34.6,111.7*,i
Cc1ccc(NC(=S)N(Cc2ccco2)C(C)c2cccs2)c(Cl)c1 (stereo not drawn),i,i,i,0.32,-10.7*,-12.9,101.0*,i
N#Cc1c2c(c[nH]c1=O)CCN2Cc1ccccc1,i,i,i,-0.36,i,-6.7,x,x
O=C(NC(CO)(CO)CO)[C@@H]1CCCN1S(=O)(=O)c1cccc2cccnc12,x,x,x,x,i,x,x,x
COCCOC(=O)C1=C(C)N=C2SCCC(=O)N2C1c1cccc(Br)c1 (stereo not drawn),i,i,i,-1.99,-9.26*,-14.5,111.7*,i
CC(C)C(c1nnnn1Cc1ccccc1)N(Cc1ccco1)Cc1cccs1 (stereo not drawn),i,i,i,-1.77,i,-4.4,x,x
CCOC(=O)c1cc(C#N)c(SCC(=O)c2cc(C#N)c(SC)nc2C)nc1C,i,i,i,1.15,-10.6*,-1.3,107.3*,0.14*
COc1ccc(CCNc2ncnc3c2oc2ccccc23)cc1OC,i,i,i,0.56,i,-24.3,x,x
CSc1ccc(CN(C)C(=O)C(c2ccccc2)c2ccccc2)cc1,i,i,i,-0.18,-9.97*,-7.4,126.3*,0.126*
O=C(NNC(=O)C1CC(=O)N(Cc2ccccc2)C1)c1ccc(Br)cc1 (stereo not drawn),i,i,i,-1.43,i,-6.7,x,x
CC1CC(C)CN(S(=O)(=O)c2ccc(C(=O)Nc3sccc3C(N)=O)cc2)C1 (stereo not drawn),i,i,i,1.88,i,-9.6,x,x
CCOC(=O)c1c(CSC(=N)N)n(-c2ccccc2)c2cc(Br)c(OC(C)=O)cc12,i,i,i,-4.45*,-10.4*,-31.6,129.3*,0.138*
CCCN1C(=S)c2ccccc2C1c1ccccc1 (stereo not drawn),i,i,i,-3.68,-10.8*,-9.5,120.7*,0.153*
CN(C)c1nc2c(c(=O)[nH]c(=O)n2C)n1CCCc1ccccc1,i,i,i,0.17,i,-2.8,x,x
CC(=O)N1CCc2cc(S(=O)(=O)NC(C(=O)NC(C)c3ccccc3)C(C)C)ccc21 (stereo not drawn),i,i,i,2.11,i,-5.2,x,x
Cc1ccc(Cl)c(OCC(=O)Nc2ccccc2N2CCCCC2)c1,i,i,i,-2.17,-10.4*,-13.7,123.3*,0.146*
SMILES,KCNQ1 block,KCNQ1 pot,KCNK9 block,Kir21 inh,KCNK3 block,hERG rescue,KCNK3 inh conf,KCNK3 uninduced
O=[N+]([O-])c1ccc(Nc2c3ccccc3nc3ccccc23)cc1,i,i,i,0.17,-12.3*,-3.5,119.7*,0.149*
CN(Cc1cn(C)nc1-c1ccc(Oc2ccccc2)cc1)Cc1cnc2ccccn12,7*,i,-6.99*,-5.1*,-9.36*,-35.5,130.7*,0.132*
COc1cc(C(=O)Nc2cccc(-c3nnc(-c4ccco4)o3)c2)ccc1OC(C)=O,i,i,i,0.94,-9.52*,-13.7,113.3*,i
c1ccc(CNc2ncnc3scc(-c4cccs4)c23)nc1,i,i,i,-0.2,-11.2*,-33.1,118.3*,i
CCNC(=O)N(CCOC)CC1CCCN(C2Cc3ccccc3C2)C1 (stereo not drawn),i,i,i,0.06,i,-2.2,x,x
CC(C)c1ccc(N(CCc2ccccn2)C(=O)C(C)(C)C)cc1,i,i,i,-0.64,i,-4.2,x,x
Cc1nc(-c2ccccc2)sc1C(=O)CSc1ccc(F)cc1,i,i,i,3.38,-12.6*,-12.4,96.3*,i
O=S(=O)(c1cccc(COc2ccc(Cl)cc2Cl)c1)N1CCOCC1,i,i,i,-1.14,-9.89*,-14.4,122.3*,0.157*
O=C1c2ccccc2-c2onc3ccc(NCc4ccco4)c1c23,i,i,i,-1.81,i,-24.4,x,x
NC(=O)c1ccc(SCC(=O)OCC(=O)NCc2ccco2)c([N+](=O)[O-])c1,i,i,i,1.71,i,-3.8,x,x
COc1ccc(CN(C)C(=O)c2ccncc2)c(OC)c1,i,i,i,-3.14,i,-5.3,x,x
O=C(Nc1ccc(Cl)cc1)c1cc(Br)ccc1OCC(=O)N1CCOCC1,i,i,i,-0.04,-10.1*,-3.3,111.7*,i
O=C(NC12CC3CC(CC(C3)C1)C2)N1CCN(c2nc(-c3ccccc3)cs2)CC1,i,i,-6.75*,2.79,i,-6.4,103.7*,i
Cc1ccc(S(=O)(=O)N2CCOCC2)cc1NC(=O)COC(=O)CNC(=O)c1ccc(Cl)cc1Cl,i,i,i,-0.22,-10.5*,-2.6,87.3*,i
O=C(NCCc1cn2ccccc2n1)c1cc(COc2ccc3ncccc3c2)on1,i,i,i,-0.86,-13.5*,-26.7,129.7*,i
